Measured values as given in ChEMBL document CHEMBL4400562, “Plumbagin Increases Paclitaxel-Induced Cell Death and Overcomes Paclitaxel Resistance in Breast Cancer Cells through ERK-Mediated Apoptosis Induction” (J Nat Prod, 2019).
The source made the active and inactive calls. The calls are words filed in the database; no cut-off is given here.

Legend:
[1] = test system: BT-474; test: Induction of apoptosis in human BT474 cells at 2 nM after 24 hrs by Annexin V-phycoerythrin/7-AAD staining based flow cytometric analysis relative to control; format: functional
[2] = test system: MCF7; test: Induction of apoptosis in human MCF7 cells at 1 nM after 24 hrs by Annexin V-phycoerythrin/7-AAD staining based flow cytometric analysis relative to control; format: functional
[3] = test system: MDA-MB-468; test: Induction of apoptosis in human MDA-MB-468 cells at 1 nM after 24 hrs by Annexin V-phycoerythrin/7-AAD staining based flow cytometric analysis relative to control; format: functional
[4] = molecular target: T1, Mitogen-activated protein kinase; ERK1/ERK2 (Homo sapiens) (UniProt P27361+P28482); test: Inhibition of ERK1/2 in human MCF7 cells assessed as reduction in EGF-induced phosphorylation of ERK1/2 level up to 1 uM preincubated for 24 hrs followed by EGF addition and measured after 30 mins by Western blot analysis; format: cell-based
[5] = test system: MDA-MB-468; test: Induction of apoptosis in human MDA-MB-468 cells pre-treated with ERK1/2 siRNA at 0.2 uM in presence of 1 nM paclitaxel by Annexin V-phycoerythrin/7-AAD staining based flow cytometric analysis relative to control; format: functional
Procedure, shortened: (§1)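 Cells were transiently transfected for 24 h with ERK1 and ERK2 siRNA (0.5 μg) or scrambled control siRNA, with knockdown checked by Western blot. Cells were then treated for 24 h with the combination, stained with annexin V-PE and 7-AAD, and analysed by flow cytometry. Apoptosis was compared against control-siRNA cells.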

[6] = test system: MCF7; test: Induction of apoptosis in human MCF7 cells up to 3 uM after 24 hrs in presence of 1 nM of paclitaxel by Annexin V-phycoerythrin/7-AAD staining based flow cytometric analysis relative to control; format: functional
Procedure, shortened: (§2)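 Cells were treated for 24 h with single agents or combinations, then washed in annexin-binding buffer and stained with annexin V-PE and 7-AAD for 30 min at 15 °C in the dark. Apoptotic fraction was read by flow cytometry. DMSO was 0.5% final. Data from at least three independent experiments, one-way ANOVA with Tukey's test.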

[7] = test system: MCF7; test: Synergistic cytotoxicity against human MCF7 cells assessed as combination index at 1 to 5 uM after 24 hrs in presence of 0.5 to 10 nM of paclitaxel by MTT assay; format: functional
Procedure, shortened: (§3)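 The Chou–Talalay median-effect method was applied to 24 h MTT viability data. Five fixed-ratio plumbagin (μM)/paclitaxel (nM) combinations were used: for MCF-7 1/0.5, 2/1, 3/3, 4/5, 5/10. Cell-line-specific series were used for BT474 and MDA-MB-468. Single agents were run in parallel. CI was computed at several effect levels.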

[8] = test system: MCF7/PTX; test: Potentiation of paclitaxel-induced apoptosis in paclitaxel-resistant human MCF7/PTX cells at 2 uM after 24 hrs by Annexin V-phycoerythrin/7-AAD staining based flow cytometric analysis; format: functional, cell-based; procedure, shortened: as §2
[9] = molecular target: T1, Mitogen-activated protein kinase; ERK1/ERK2 (Homo sapiens); test: Inhibition of ERK1/2 in human BT474 cells assessed as reduction in EGF-induced phosphorylation of ERK1/2 at Thr202/Tyr204 residues up to 2 uM preincubated for 1 hrs followed by EGF addition and measured after 30 mins by AlphaScreen analysis relative to control; format: cell-based
[10] = molecular target: T1, Mitogen-activated protein kinase; ERK1/ERK2 (Homo sapiens); test: Inhibition of ERK1/2 in human BT474 cells assessed as reduction in EGF-induced phosphorylation of ERK1/2 level up to 1 uM preincubated for 24 hrs followed by EGF addition and measured after 30 mins by Western blot analysis; format: cell-based
[11] = test system: BT-474; test: Synergistic cytotoxicity against human BT474 cells assessed as combination index at 1 to 5 uM after 24 hrs in presence of 0.1 to 20 nM of paclitaxel by MTT assay; format: functional; procedure, shortened: as §3
[12] = test system: MDA-MB-468; test: Induction of apoptosis in human MDA-MB-468 cells at 0.2 uM after 24 hrs in presence of 1 nM of paclitaxel by Annexin V-phycoerythrin/7-AAD staining based flow cytometric analysis relative to control; format: functional; procedure, shortened: as §2
[13] = molecular target: T1, Mitogen-activated protein kinase; ERK1/ERK2 (Homo sapiens); test: Inhibition of ERK1/2 in paclitaxel-resistant human MCF7/PTX cells assessed as reduction in paclitaxel-induced phosphorylation of ERK1/2 at Thr202/Tyr204 residues up to 3 uM preincubated for 1 hrs followed by 1 nM paclitaxel addition and measured after 30 mins by AlphaScreen analysis; format: cell-based
[14] = test system: BT-474; test: Induction of apoptosis in human BT474 cells up to 2.5 uM after 24 hrs in presence of 2 nM of paclitaxel by Annexin V-phycoerythrin/7-AAD staining based flow cytometric analysis relative to control; format: functional; procedure, shortened: as §2
[15] = molecular target: T1, Mitogen-activated protein kinase; ERK1/ERK2 (Homo sapiens); test: Inhibition of ERK1/2 in human MDA-MB-468 cells assessed as reduction in EGF-induced phosphorylation of ERK1/2 level up to 0.5 uM preincubated for 24 hrs followed by EGF addition and measured after 30 mins by Western blot analysis; format: cell-based
[16] = molecular target: T1, Mitogen-activated protein kinase; ERK1/ERK2 (Homo sapiens); test: Inhibition of ERK1/2 in human MDA-MB-468 cells assessed as reduction in paclitaxel-induced phosphorylation of ERK1/2 at Thr202/Tyr204 residues up to 1 uM preincubated for 1 hrs followed by 1 nM paclitaxel addition and measured after 30 mins by AlphaScreen analysis relative to control; format: cell-based
[17] = molecular target: T1, Mitogen-activated protein kinase; ERK1/ERK2 (Homo sapiens); test: Inhibition of ERK1/2 in human MCF7 cells assessed as reduction in EGF-induced phosphorylation of ERK1/2 at Thr202/Tyr204 residues up to 3 uM preincubated for 1 hrs followed by EGF addition and measured after 30 mins by AlphaScreen analysis relative to control; format: cell-based
[18] = test system: BT-474; test: Induction of apoptosis in human BT474 cells pre-treated with ERK1/2 siRNA at 1.5 uM in presence of 2 nM paclitaxel by Annexin V-phycoerythrin/7-AAD staining based flow cytometric analysis relative to control; format: functional, cell-based; procedure, shortened: as §1
[19] = test system: MCF7; test: Cytotoxicity against human MCF7 cells assessed as reduction in cell viability after 24 hrs by MTT assay; conditions: MCF7, 24 h
[20] = molecular target: T1, Mitogen-activated protein kinase; ERK1/ERK2 (Homo sapiens); test: Inhibition of ERK1/2 in human BT474 cells assessed as reduction in paclitaxel-induced phosphorylation of ERK1/2 at Thr202/Tyr204 residues up to 2 uM preincubated for 1 hrs followed by 1 nM paclitaxel addition and measured after 30 mins by AlphaScreen analysis relative to control; format: cell-based
[21] = test system: MCF7; test: Induction of apoptosis in human MCF7 cells pre-treated with ERK1/2 siRNA at 2 uM in presence of 1 nM paclitaxel by Annexin V-phycoerythrin/7-AAD staining based flow cytometric analysis relative to control; format: functional, cell-based; procedure, shortened: as §1
[22] = molecular target: T1, Mitogen-activated protein kinase; ERK1/ERK2 (Homo sapiens); test: Inhibition of ERK1/2 in human MDA-MB-468 cells assessed as reduction in EGF-induced phosphorylation of ERK1/2 at Thr202/Tyr204 residues up to 1 uM preincubated for 1 hrs followed by EGF addition and measured after 30 mins by AlphaScreen analysis relative to control; format: cell-based
[23] = test system: MCF7/PTX; test: Induction of apoptosis in paclitaxel-resistant human MCF7/PTX cells at 3 uM after 24 hrs by Annexin V-phycoerythrin/7-AAD staining based flow cytometric analysis relative to control; format: functional; procedure, shortened: as §2
[24] = test system: MCF7/PTX; test: Cytotoxicity against paclitaxel-resistant human MCF7/PTX cells assessed as reduction in cell viability after 24 hrs by MTT assay; format: functional, cell-based
Procedure, shortened: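 MTT viability after 24 h exposure. MCF-7/PTX cells were derived from MCF-7 by three months of culture in rising paclitaxel (0.4 to 6.0 nM). Cells grew in RPMI with 10% FBS at 37 °C, 5% CO2. Compounds were dissolved in DMSO, 0.5% final. At least three independent experiments.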

[25] = test system: MDA-MB-468; test: Induction of apoptosis in human MDA-MB-468 cells at 0.5 uM after 24 hrs in presence of 1 nM of paclitaxel by Annexin V-phycoerythrin/7-AAD staining based flow cytometric analysis relative to control; format: functional; procedure, shortened: as §2
[26] = test system: MDA-MB-468; test: Synergistic cytotoxicity against human MDA-MB-468 cells assessed as combination index at 0.5 to 2 uM after 24 hrs in presence of 5 to 20 nM of paclitaxel by MTT assay; format: functional; procedure, shortened: as §3
[27] = molecular target: T1, Mitogen-activated protein kinase; ERK1/ERK2 (Homo sapiens); test: Inhibition of ERK1/2 in human MCF7 cells assessed as reduction in paclitaxel-induced phosphorylation of ERK1/2 at Thr202/Tyr204 residues up to 3 uM preincubated for 1 hrs followed by 1 nM paclitaxel addition and measured after 30 mins by AlphaScreen analysis relative to control; format: cell-based
[28] = test system: MCF7; test: Induction of apoptosis in human MCF7 cells at 3 uM after 24 hrs by Annexin V-phycoerythrin/7-AAD staining based flow cytometric analysis relative to control; format: functional; procedure, shortened: as §2

T1 sequence (P27361 whole entry, looked up): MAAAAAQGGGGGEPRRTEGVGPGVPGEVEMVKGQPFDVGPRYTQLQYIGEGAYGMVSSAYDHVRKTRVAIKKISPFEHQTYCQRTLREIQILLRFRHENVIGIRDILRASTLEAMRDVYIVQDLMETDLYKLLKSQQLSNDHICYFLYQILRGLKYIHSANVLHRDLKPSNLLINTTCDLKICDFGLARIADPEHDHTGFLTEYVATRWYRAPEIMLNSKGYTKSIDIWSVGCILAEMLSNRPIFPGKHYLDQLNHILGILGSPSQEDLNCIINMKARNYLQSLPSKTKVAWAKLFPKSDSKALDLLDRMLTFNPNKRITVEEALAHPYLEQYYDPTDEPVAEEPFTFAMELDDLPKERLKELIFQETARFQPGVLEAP
T1 sequence (P28482 whole entry, looked up): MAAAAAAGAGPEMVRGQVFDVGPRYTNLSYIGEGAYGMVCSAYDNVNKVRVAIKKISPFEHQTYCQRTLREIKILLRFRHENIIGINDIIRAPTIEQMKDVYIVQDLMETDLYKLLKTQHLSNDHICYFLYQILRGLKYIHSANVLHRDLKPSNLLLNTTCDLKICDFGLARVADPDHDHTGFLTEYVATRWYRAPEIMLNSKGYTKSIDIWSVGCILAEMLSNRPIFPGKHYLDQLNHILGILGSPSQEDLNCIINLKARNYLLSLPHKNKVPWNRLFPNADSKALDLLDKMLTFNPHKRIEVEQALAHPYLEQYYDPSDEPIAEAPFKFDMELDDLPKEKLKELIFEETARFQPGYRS

Compound: CC(=O)O[C@H]1C(=O)[C@@]2(C)[C@H]([C@H](OC(=O)c3ccccc3)[C@]3(O)C[C@H](OC(=O)[C@H](O)[C@@H](NC(=O)c4ccccc4)c4ccccc4)C(C)=C1C3(C)C)[C@]1(OC(C)=O)CO[C@@H]1C[C@@H]2O [PACLITAXEL]
- Activity [1]: 10 - 15%
- Activity [2]: 10 - 15%
- Activity [3]: 10 - 15%

Compound: CC1=CC(=O)c2c(O)cccc2C1=O [PLUMBAGIN]
- inhibition [4]: Active
- Activity [5]: 25%
- Activity [6]: 10%
- CI [7]: 0.9
- Activity [8]: Active
- inhibition [9]: Active
- inhibition [10]: Active
- CI [11]: 0.6
- Activity [12]: 20%
- inhibition [13]: Active
- Activity [14]: 15%
- inhibition [15]: Active
- inhibition [16]: Active
- inhibition [17]: Active
- Activity [18]: Active
- IC50 [19]: 3.5 µM
- inhibition [20]: Active
- Activity [21]: Active
- inhibition [22]: Active
- Activity [23]: 20%
- IC50 [24]: 3.5 µM
- Activity [25]: 35%
- CI [26]: 0.5 - 1
- inhibition [27]: Active
- Activity [28]: 20%
